ChEMBL document CHEMBL1136108, “Benzoxazinones as PPARgamma agonists. part 1: SAR of three aromatic regions” (Bioorg Med Chem Lett, 2003)

Key:
[1] = target: T1, Peroxisome proliferator-activated receptor gamma (Homo sapiens) (UniProt P37231); assay: Functional potency was determined in pooled human preadipocytes by measurement of PPARg aP2 gene induction; format: cell-based
T1 sequence (whole entry): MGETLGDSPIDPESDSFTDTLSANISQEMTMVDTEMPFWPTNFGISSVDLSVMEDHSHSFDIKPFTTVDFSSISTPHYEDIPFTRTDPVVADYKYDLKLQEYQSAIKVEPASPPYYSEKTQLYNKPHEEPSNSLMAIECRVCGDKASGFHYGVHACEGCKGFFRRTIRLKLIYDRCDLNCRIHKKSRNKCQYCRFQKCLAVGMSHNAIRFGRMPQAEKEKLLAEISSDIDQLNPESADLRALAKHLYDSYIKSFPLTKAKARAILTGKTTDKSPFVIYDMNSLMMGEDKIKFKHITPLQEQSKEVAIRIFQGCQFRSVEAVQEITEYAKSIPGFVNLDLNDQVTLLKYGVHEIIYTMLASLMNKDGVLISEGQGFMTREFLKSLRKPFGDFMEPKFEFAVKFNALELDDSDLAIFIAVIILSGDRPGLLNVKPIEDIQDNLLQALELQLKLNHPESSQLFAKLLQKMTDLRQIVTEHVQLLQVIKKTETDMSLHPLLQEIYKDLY
In short: (§1)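 Pooled human preadipocytes treated with compound. Induction of the aP2 gene was quantified by a branched DNA technique. EC50 values are the mean of two experiments.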

[2] = target: T1, Peroxisome proliferator-activated receptor gamma (Homo sapiens); assay: Agonist activity determined in peroxisome proliferator activated receptor gamma using PPAR gamma-Gal4 Luciferase cotransfection assay; format: functional
In short: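 HEK293 cells grown in DMEM/F-12 with 10% FBS and glutamine, co-transfected (DMRIE-C) with PPARg-Gal4 receptor and Gal4-luciferase reporter DNA. Next day, medium switched to 5% charcoal-treated FBS; after 6 h cells seeded and incubated overnight at 37°C. Compound exposure 24 h at 37°C, 5% CO2; luciferase read by Steady-Glo. Values are the mean of two experiments.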

[3] = target: T1, Peroxisome proliferator-activated receptor gamma (Homo sapiens); assay: PPAR gamma mediated aP2 gene induction in pooled human preadipocytes; format: functional, cell-based; in short: as §1
Mus musculus = assay: Decrease in plasma glucose in db/db mice after 5 days of 30 mg/kg oral administration; format: functional
[4] = Half life period in human liver microsome was determined; format: ADME; settings: liver microsomes
[5] = Half life period after administration (30 mg/kg) in rat; format: ADME, organism-based; settings: in vivo
Rattus norvegicus [6] = assay: Area under curve (AUC0-24 h) after administration (30 mg/kg) in rat; format: ADME, organism-based; set-up: dose 30 mg/kg, time < 24 hr; settings: in vivo
Rattus norvegicus [7] = assay: Oral bioavailability after administration (30 mg/kg) in rat; good; format: ADME, organism-based; settings: in vivo
[8] = Half life period in human hepatic S9 fraction was determined; format: ADME, subcellular; settings: liver S9 fraction

Activity [1]	Activity [2]	Compound	other results
5 µM	2 µM	Cc1ccc(CN2C(=O)C(CCOc3ccccc3CC(=O)O)Oc3ccccc32)cc1 (stereo not drawn)	
2.4 µM	1.9 µM	O=C(O)Cc1ccccc1OCCC1Oc2ccccc2N(Cc2cccc(Cl)c2)C1=O (stereo not drawn)	Fold induction [3]: 6.2
4.4 µM	1.1 µM	O=C(O)Cc1ccccc1OCCC1Oc2ccccc2N(Cc2ccc3c(c2)OCO3)C1=O (stereo not drawn)	
3.2 µM	1.1 µM	O=C(O)Cc1ccccc1OCCC1Oc2ccccc2N(Cc2ccc(F)cc2)C1=O (stereo not drawn)	
> 10 µM	> 5 µM	O=C(O)Cc1ccccc1OCCC1Oc2ccccc2N(CCc2ccc(Cl)c(Cl)c2)C1=O (stereo not drawn)	
> 10 µM	> 5 µM	O=C(O)Cc1ccccc1OCCC1Oc2cc(F)ccc2N(Cc2ccc(Cl)cc2)C1=O (stereo not drawn)	
0.51 µM	0.5 µM	O=C(O)Cc1ccccc1OCCC1Oc2ccccc2N(Cc2ccc(C(F)(F)F)cc2)C1=O (stereo not drawn)	
4.2 µM	2.1 µM	Cc1ccc2c(c1)OC(CCOc1ccccc1CC(=O)O)C(=O)N2Cc1ccc(Cl)cc1 (stereo not drawn)	
> 10 µM	> 5 µM	O=C(O)CCc1ccccc1OCCC1Oc2ccccc2N(Cc2ccc(Cl)cc2)C1=O (stereo not drawn)	
2.1 µM	1.3 µM	O=C(O)Cc1ccccc1OCCC1Oc2ccccc2N(Cc2ccc(Cl)cc2)C1=O (stereo not drawn)	Glucose level (Mus musculus): 27%; half-life [4]: > 0.833 h; half-life [5]: 20 h; AUC (Rattus norvegicus [6]): 308 µM·h; F (Rattus norvegicus [7]): Active; half-life [8]: > 0.833 h
2.6 µM	0.96 µM	O=C(O)Cc1ccccc1OCCC1Oc2ccccc2N(Cc2ccc(Cl)c(Cl)c2)C1=O (stereo not drawn)	
5.9 µM	0.57 µM	O=C(O)Cc1ccccc1OCCC1Oc2ccccc2N(c2ccc(Cl)c(Cl)c2)C1=O (stereo not drawn)	
4.6 µM	> 5 µM	O=C(O)Cc1ccccc1OCCC1Oc2ccccc2N(Cc2ccccc2)C1=O (stereo not drawn)	
1.3 µM	0.59 µM	O=C(O)Cc1ccccc1OCCC1Oc2ccccc2N(Cc2ccc(F)c(F)c2)C1=O (stereo not drawn)	
> 10 µM	> 5 µM	O=C(O)Cc1ccccc1OCCC1CN(Cc2ccc(Cl)c(Cl)c2)c2ccccc2O1 (stereo not drawn)	
5.4 µM	0.52 µM	COc1ccc(CN2C(=O)C(CCOc3ccccc3CC(=O)O)Oc3ccccc32)cc1 (stereo not drawn)	

Further lines, the molecule ahead of its results:

Compound	Activity [1]	Activity [2]	other results
O=C(O)Cc1ccccc1OCCC1Oc2ccc(C(=O)O)cc2N(Cc2ccc(Cl)cc2)C1=O (stereo not drawn)	> 10 µM	> 5 µM	
O=C(O)Cc1ccccc1OCCC1Oc2cc3ccccc3cc2N(Cc2ccc(Cl)cc2)C1=O (stereo not drawn)	> 10 µM	> 5 µM	
COc1ccc2c(c1)N(Cc1ccc(Cl)cc1)C(=O)C(CCOc1ccccc1CC(=O)O)O2 (stereo not drawn)	6 µM	1.8 µM	
O=C(O)CCc1ccc(OCCC2Oc3ccccc3N(Cc3cccc(Cl)c3)C2=O)cc1 (stereo not drawn)			Fold induction [3]: 3.6
CC(=O)c1ccc2c(c1)OC(CCOc1ccccc1CC(=O)O)C(=O)N2Cc1ccc(Cl)cc1 (stereo not drawn)	6.2 µM	1.8 µM	
O=C(O)Cc1cccc(OCCC2Oc3ccccc3N(Cc3ccc(Cl)cc3)C2=O)c1 (stereo not drawn)	> 10 µM	> 5 µM	
O=C(O)Cc1ccc(OCCC2Oc3ccccc3N(Cc3cccc(Cl)c3)C2=O)cc1 (stereo not drawn)			Fold induction [3]: 3.2
CN(CCOc1ccc(CC2SC(=O)NC2=O)cc1)c1ccccn1 (stereo not drawn)	0.12 µM		
O=C(O)c1ccccc1OCCC1Oc2ccccc2N(Cc2ccc(Cl)cc2)C1=O (stereo not drawn)	> 10 µM	> 5 µM	
O=C(O)Cc1cccc(OCCC2Oc3ccccc3N(Cc3cccc(Cl)c3)C2=O)c1 (stereo not drawn)	> 10 µM	> 5 µM	Fold induction [3]: 5.5
O=C(O)CCc1cccc(OCCC2Oc3ccccc3N(Cc3cccc(Cl)c3)C2=O)c1 (stereo not drawn)			Fold induction [3]: 5.6
